From PubChem
GASC1 inh – KDM4C (human) demethylase inhibition; Q9H3R0; GST-KDM4C 2-372, H3K9me3 peptide, LANCE TR-FRET; inhibition, % at 12.5 µM; actives 0.15% (n = 96,000); AID 720574;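 active = mean replicate inhibition above about 25%, with at least 55% of replicates also reaching it, limit read from the data, passing the limit was not always enough; inconclusive = only one of those two conditions met; inactive = neither condition met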
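Assay system: GST-GASC-1 enzyme fragment 2-372 | Amount: 10 nM enzyme | Medium: HEPES buffer, pH 7.5, plus ascorbate | Reagent: H3K9me3 peptide substrate, Fe(II), 2-oxoglutarate | Doses: Single-point compound screen | Incubation: 30 min demethylation and 1 h detection at room temperature | Measured by: LANCE TR-FRET, excitation 340 nm, emissions 618 and 671 nm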
T cruzi growth-1 – T. cruzi proliferation inhibition; T. cruzi beta-gal in NIH3T3, GalScreen luminescence, 90 h; inhibition, % at 8.34 µM; actives 5.9% (n = 77,000);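 active = mean inhibition above about 93%, with at least 55% of replicates each passing it, limit read from the data, passing the limit was not always enough; inconclusive = only one of those two conditions holds; inactive = neither condition holds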
Pf Dd2 inh – P. falciparum Dd2 growth inhibition; SYBR Green, 72 h; stronger effect = lower value; activity change, % at 10 µM; actives 2.3% (n = 94,000); in the data active = activity change below about -80%; inconclusive = no clear call, values can overlap the other calls
IDH1 mut inh – blocks human IDH1 R132H reductase activity. actives 0.18% (n = 70,000). diaphorase/resazurin fluorescence, 60 min. inhibition, % at 10 µM. O75874. AID 624101; in the data active = inhibition above about 34%; inconclusive = no clear call, values can overlap the other calls; inactive = below about 11%;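 note: 0% = DMSO and 100% = no enzyme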
Target sequence (O75874 whole entry R132H): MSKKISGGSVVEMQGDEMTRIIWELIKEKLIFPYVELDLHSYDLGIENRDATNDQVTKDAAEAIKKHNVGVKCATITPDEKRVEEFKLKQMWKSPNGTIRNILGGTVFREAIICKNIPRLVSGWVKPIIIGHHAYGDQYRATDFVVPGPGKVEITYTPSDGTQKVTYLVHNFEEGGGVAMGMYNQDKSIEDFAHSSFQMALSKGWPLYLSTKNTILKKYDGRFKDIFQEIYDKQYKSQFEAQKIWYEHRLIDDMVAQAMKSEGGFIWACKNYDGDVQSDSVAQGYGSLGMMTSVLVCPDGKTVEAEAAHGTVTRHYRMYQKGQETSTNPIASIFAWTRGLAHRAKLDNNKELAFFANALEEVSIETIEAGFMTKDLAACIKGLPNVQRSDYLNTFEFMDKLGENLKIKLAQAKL
T cruzi growth-2 – blocks T. cruzi growth in NIH3T3 host cells; shares compounds with T cruzi growth-1; actives 72% (n = 5,600); T. cruzi beta-gal in NIH3T3, GalScreen luminescence, 90 h; inhibition, % at 8.35 µM;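 active = mean replicate inhibition above about 95% and at least 55% of replicates individually reaching it, limit read from the data; inconclusive = only one of the two criteria is met; inactive = neither criterion is met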
T cruzi growth-3 – blocks T. cruzi growth in NIH3T3 host cells. shares compounds with T cruzi growth-1. T. cruzi beta-gal in NIH3T3, GalScreen luminescence, 90 h. inhibition, % at 2.09 µM. actives 21% (n = 5,600);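 active = mean inhibition above about 95%, with at least 55% of replicates also reaching it, limit read from the data; inconclusive = meets just one of the two conditions; inactive = meets neither condition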;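 note: plate controls were neutral control median for no effect and positive control median for full effect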
3T3 cytotox – cytotoxicity in mouse NIH/3T3 fibroblasts. shares compounds with T cruzi growth-1. NIH/3T3 viability, CellTiter-Glo ATP luminescence, 90 h. cytotoxicity (signal decrease), % at 8.35 µM. actives 14% (n = 5,600);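 active = mean signal decrease across replicates above about 35% based on untreated-well scatter, with enough replicates individually passing, limit read from the data; inconclusive = no rule stated though some were filed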;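 note: 0% = median of neutral control wells and 100% = median of positive control wells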
NIH3T3 tox 2 – kills mouse NIH/3T3 fibroblasts. AID 651744. actives 56% (n = 5,600). inhibition, % at 24.9 µM. NIH/3T3 viability, CellTiter-Glo ATP luminescence, 90 h. shares compounds with T cruzi growth-1;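 active = mean loss of cell viability signal at or above a set limit, and enough replicates individually reaching it; inconclusive = meets only the mean limit or only the replicate share; inactive = meets neither condition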;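 note: 0% = median of neutral control wells and 100% = median of positive control wells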
* hit, by the source's call; ? = inconclusive; / = no result given; + = active, no number; ! = repeats disagree. Sampled rows, rich in hits. Any-hit rate of the full collection: about 5.8%.

SMILES | GASC1 inh | T cruzi growth-1 | Pf Dd2 inh | IDH1 mut inh | T cruzi growth-2 | T cruzi growth-3 | 3T3 cytotox | NIH3T3 tox 2
CCNC(=O)[C@@H]1[C@@H](CO)[C@@H]2Cn3c(cccc3=O)[C@@H]2N1CC1CCCCC1 | 3 | + | / | / | -27 | -24 | -4 | -8
COc1ccc2c3c(n(C)c2c1)[C@@H](CO)N(Cc1ccccc1)CC31CN(S(=O)(=O)c2ccc(C)cc2)C1 | / | / | -31 | / | / | / | / | /
N#C[C@@H]1[C@H](c2ccc(C#CC3CCCCC3)cc2)[C@@H](CO)N1C(=O)Cc1ccccn1 | 0 | 99* | -76 | / | 96* | 103* | 2 | 99*
Cc1noc(C)c1S(=O)(=O)N(C)C[C@H]1OCCCC[C@H](C)Oc2ccc(NC(=O)Nc3ccccc3)cc2C(=O)N([C@H](C)CO)C[C@@H]1C | -2 | / | -4 | / | / | / | / | /
Cc1c(Cl)cccc1NC(=O)CSc1nnc(-c2cccc(Cl)c2)n1C | / | / | / | 0 | / | / | / | /
C[C@H]1CN([C@@H](C)CO)C(=O)c2cccc(NC(=O)c3nc4ccccc4s3)c2O[C@H]1CN(C)Cc1ccc(Cl)c(Cl)c1 | -4 | 97* | -57 | / | 112* | 73 | 47* | 54*
COC(=O)C[C@H]1CC[C@H]2[C@H](COc3ccc(NC(=O)Nc4ccc(Cl)cc4)cc3C(=O)N2C)O1 | -2 | 110* | 8 | / | 103* | 114* | 34 | 33*
COc1cccc(S(=O)(=O)N(C)C[C@H]2Oc3ncc(C#CCC(C)C)cc3C(=O)N([C@H](C)CO)C[C@@H]2C)c1 | -6 | 102* | -63 | / | 106* | 79 | 11 | 60*
O=[N+]([O-])c1cccc(NC(=S)NCc2cn(-c3ccccc3)nc2-c2ccccc2)c1 | / | / | / | 0 | / | / | / | /
O=C(Nc1ccc(F)cc1)N1CCCCN2[C@@H](CO)[C@@H](c3ccc(C#Cc4ccccn4)cc3)[C@@H]2C1 | -1 | 110* | -51 | / | 103* | 97* | 16 | 35*
C[C@H]1CN([C@@H](C)CO)C(=O)c2cc(C#CCN(C)C)cnc2O[C@H]1CN(C)Cc1ccc(-c2ccccc2)cc1 | 2 | 79 | / | / | / | / | / | /
C[C@H]1CCCCO[C@H](CN(C)S(=O)(=O)c2ccc(Cl)cc2)[C@@H](C)CN([C@@H](C)CO)C(=O)c2cc(NS(=O)(=O)c3cccs3)ccc2O1 | 0 | 114* | / | / | 104* | 62 | 8 | -19
C[C@H](CO)N1C[C@H](C)[C@H](CN(C)C(=O)Nc2ccc(N3CCCCC3)cc2)OCc2cnnn2CCCC1=O | -1 | -24 | -6 | -6 | / | / | / | /
COc1ccc(S(=O)(=O)N2CCCCN3[C@H](CO)[C@H](c4ccc(C#CC5CC5)cc4)[C@H]3C2)cc1 | 1 | 100* | -38 | / | 106* | 111* | 54* | 105*
OC[C@@H]1[C@@H](c2ccc(-c3ccccc3F)cc2)[C@H]2CN(Cc3cccnc3)CCCCN12 | -1 | 97* | -55 | / | 76 | 38 | ? | 97*
FC(F)(F)c1ccnc(NCCNC(=S)NCc2ccco2)n1 | / | / | / | 1 | / | / | / | /
COc1ccc(S(=O)(=O)Nc2ccc3c(c2)C(=O)N([C@H](C)CO)C[C@@H](C)[C@@H](CN(C)Cc2ccc(Cl)c(Cl)c2)O3)cc1 | -1 | 72 | 16 | 1 | / | / | / | /
COc1ccc(CNC(=O)C[C@@H]2C=C[C@H](NS(=O)(=O)c3cccc(OC)c3)[C@@H](CO)O2)cc1 | 0 | / | / | 0 | / | / | / | /
COCC(=O)N1CCCCN2[C@H](C1)[C@H](c1ccc(C#Cc3ccc(OC)cc3)cc1)[C@@H]2CO | -1 | 105* | -33 | / | 95* | 36 | 20 | 89*
OC[C@H]1[C@H](c2ccc(C#CC3CC3)cc2)[C@H]2CN(CCC(F)(F)F)CCCCN21 | / | 98* | 1 | / | 111* | 32 | 34 | 106*
C[C@H](CO)N1C[C@H](C)[C@H](CN(C)Cc2cccc(C(F)(F)F)c2)Oc2ncc(C#Cc3ccc(F)cc3)cc2C1=O | 0 | / | -33 | / | / | / | / | /
CCN1[C@H](C(=O)OC)[C@@H](CO)[C@@H]2Cn3c(ccc(C4=CCCCC4)c3=O)[C@@H]21 | 2 | 103* | -8 | / | 56 | -8 | 14 | 13
C[C@@H]1CN([C@H](C)CO)C(=O)c2cccc(NC(=O)NC3CCCCC3)c2O[C@H]1CN(C)Cc1ccc(Oc2ccccc2)cc1 | 0 | ? | -11 | / | 98* | 108* | -14 | 104*
C[C@@H]1CN([C@H](C)CO)C(=O)c2cc(C#CCN(C)C)cnc2O[C@@H]1CN(C)Cc1ccc(C(=O)O)cc1 | 7 | 105* | -1 | 1 | -7 | 3 | -20 | -5
O=C(Cn1cnc2ccccc2c1=O)Nc1cccc(Cl)c1Cl | / | / | / | 0 | / | / | / | /
SMILES | GASC1 inh | T cruzi growth-1 | Pf Dd2 inh | IDH1 mut inh | T cruzi growth-2 | T cruzi growth-3 | 3T3 cytotox | NIH3T3 tox 2
C[C@@H]1CCCCO[C@H](CN(C)C(=O)Nc2ccc(F)cc2)[C@H](C)CN([C@H](C)CO)C(=O)c2cc(NC(=O)CCC(F)(F)F)ccc2O1 | 0 | 98* | -72 | / | 85 | 72 | 11 | 32*
C[C@@H]1CN([C@@H](C)CO)C(=O)c2cccc(NC(=O)Nc3ccc(F)cc3)c2O[C@@H]1CN(C)Cc1ccc(Cl)c(Cl)c1 | 4 | 29 | -45 | 1 | / | / | / | /
C[C@@H]1CCCCO[C@H](CN(C)Cc2ccccc2)[C@@H](C)CN([C@@H](C)CO)C(=O)c2cc(NS(=O)(=O)c3ccc(Cl)cc3)ccc2O1 | 0 | 106* | -43 | / | 95* | 76 | 27 | 104*
C[C@@H]1CCCCO[C@H](CN(C)S(=O)(=O)c2ccc(Cl)cc2)[C@@H](C)CN([C@@H](C)CO)C(=O)c2cc(NS(=O)(=O)c3ccc(Cl)cc3)ccc2O1 | 0 | / | -69 | 1 | / | / | / | /
C[C@H]1CN([C@@H](C)CO)C(=O)Cc2cc(N(C)C)ccc2O[C@@H]1CN(C)Cc1ccc2c(c1)OCO2 | 7 | 107* | -2 | 0 | 101* | 63 | 1 | 12
C[C@H](CO)N1C[C@H](C)[C@@H](CN(C)Cc2cccnc2)Oc2cc(C#CC3CCCC3)ccc2S1(=O)=O | 1 | 96* | -66 | / | 102* | 109* | -9 | 105*
COc1cccc(OCC(=O)Nc2ccc(Sc3ccc([N+](=O)[O-])cc3)cc2)c1 | / | / | / | 5 | / | / | / | /
C[C@@H]1CN([C@@H](C)CO)S(=O)(=O)c2ccc(-c3ccccc3F)cc2O[C@@H]1CN(C)Cc1cccnc1 | -1 | 101* | -42 | 1 | 105* | 82 | 69* | 71*
CCC1(C)Cc2ccccc2-c2nc(NCCCO)n(-c3ccc(C)cc3)c(=O)c21 (stereo unspecified) | / | / | / | 0 | / | / | / | /
CCCNC(=O)N(C)C[C@@H]1Oc2cc(C#Cc3cccc(F)c3)ccc2S(=O)(=O)N([C@H](C)CO)C[C@H]1C | -4 | ? | -35 | 2 | 106* | 71 | 47* | 94*
COC(=O)C1=CO[C@@H](O[C@@H]2O[C@H](CO)[C@@H](O)[C@H](O)[C@H]2O)[C@H]2[C@@H]1C=CC21C=C(C(C)O)C(=O)O1 (stereo partly specified) | / | / | / | 0 | / | / | / | /
COc1ccc2c3c([nH]c2c1)[C@@H](CO)N(Cc1ccc(F)cc1)CC31CCN(C(C)=O)CC1 | / | / | 35 | / | / | / | / | /
